ChEMBL document CHEMBL1649230, “Aryl rhodanines specifically inhibit staphylococcal and enterococcal biofilm formation” (Antimicrob Agents Chemother, 2009)
Active and inactive are the calls of the source. The rule behind the calls is not given here.

Experiments:
Staphylococcus aureus [1] = assay: Antimicrobial activity against community acquired methicillin-resistant Staphylococcus aureus isolate 33548 assessed as inhibition of bacterial biofilm after 18 hrs by broth microdilution method; type: functional
Summary of the method: (§1)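 Biofilm MBIC on tissue culture-treated polystyrene 96-well plates. Twofold dilutions, 0.2 to 100 μM final, with 2% DMSO final. Inoculum was an overnight culture diluted 1:100 (~5 × 10^6 cells/well) in 0.5× TSB plus 1% glucose, grown 18 h at 37°C. Wells washed, heat-fixed 60°C 60 min, stained with 0.06% crystal violet, OD600 read. MBIC is the lowest concentration giving ≥80% inhibition versus untreated; geometric mean of ≥3 experiments.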

Staphylococcus aureus [2] = assay: Antimicrobial activity against community acquired methicillin-resistant Staphylococcus aureus isolate 27687 assessed as inhibition of bacterial biofilm after 18 hrs by broth microdilution method; type: functional; summary of the method: as §1
Staphylococcus aureus [3] = assay: Antimicrobial activity against community acquired methicillin-resistant Staphylococcus aureus isolate 35392 assessed as inhibition of bacterial biofilm after 18 hrs by broth microdilution method; type: functional; summary of the method: as §1
Enterococcus faecalis [4] = assay: Antimicrobial activity against Enterococcus faecalis ATCC 51299 on medical grade silicone disk assessed as inhibition of bacterial biofilm after 18 hrs by broth microdilution method; type: functional
Enterococcus faecalis [5] = assay: Antimicrobial activity against vancomycin-resistant Enterococcus faecalis isolate F177 on medical grade silicone disk assessed as inhibition of bacterial biofilm after 18 hrs by broth microdilution method; type: functional
Summary of the method: (§2)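 Medical-grade silicone disks glued to 24-well plate bottoms. Compound added to a 1:100 overnight-culture inoculum (0.5× TSB, 1% glucose) at 2% DMSO final; ≥3 wells each, ~18 h at 37°C. Washed with water, heat-fixed 60°C 60 min, stained with 0.06% crystal violet, eluted with 30% acetic acid, OD600 read. Repeated ≥3 times.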

Enterococcus faecalis [6] = assay: Antimicrobial activity against vancomycin-resistant Enterococcus faecalis isolate F317 on medical grade silicone disk assessed as inhibition of bacterial biofilm after 18 hrs by broth microdilution method; type: functional; summary of the method: as §2
Enterococcus faecalis [7] = assay: Antimicrobial activity against vancomycin-resistant Enterococcus faecalis isolate F217 assessed as inhibition of bacterial biofilm after 18 hrs by broth microdilution method; type: functional; summary of the method: as §1
Enterococcus faecalis [8] = assay: Antimicrobial activity against vancomycin-resistant Enterococcus faecalis isolate F217 on medical grade silicone disk assessed as inhibition of bacterial biofilm after 18 hrs by broth microdilution method; type: functional; summary of the method: as §2
Staphylococcus aureus [9] = assay: Antimicrobial activity against Staphylococcus aureus ATCC 35556 assessed as inhibition of primary adhesion of bacterial biofilm to silicone disk surface under static condition at 4 times MBIC after 30 mins by fluorescence emission using BaclLight Live Dead stain; type: functional, organism-based
Summary of the method: (§3)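 Mid-log S. aureus ATCC 35556 (OD600 0.5) grown in TSB at 37°C, washed, resuspended in PBS. Compound added (0× to 8× MBIC, 2% DMSO). Suspension placed on tissue culture-treated polystyrene or PVC 96-well plates (eight wells per level) or silicone disks in 24-well plates (three wells). Incubated 30 min at 37°C, then washed. BacLight Live/Dead fluorescence read (ex 485, em 530 nm). Result given as fraction adherent versus untreated.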

Staphylococcus aureus [10] = assay: Antimicrobial activity against Staphylococcus aureus ATCC 35556 assessed as inhibition of bacterial biofilm formation at 4 times MBIC measured after 6 hrs; type: functional, organism-based
Staphylococcus aureus [11] = assay: Antimicrobial activity against Staphylococcus aureus ATCC 35556 assessed as inhibition of primary adhesion of bacterial biofilm to PVC surface under static condition at MBIC after 30 mins by fluorescence emission using BaclLight Live Dead stain; type: functional, organism-based; summary of the method: as §3
Staphylococcus aureus [12] = assay: Antimicrobial activity against community acquired methicillin-resistant Staphylococcus aureus isolate 43349 assessed as inhibition of bacterial biofilm after 18 hrs by broth microdilution method; type: functional; summary of the method: as §1
Staphylococcus aureus [13] = assay: Antimicrobial activity against Staphylococcus aureus ATCC 35556 on medical grade silicone disk assessed as inhibition of bacterial biofilm after 18 hrs by broth microdilution method; type: functional, organism-based
[14] = tested on: Staphylococcus epidermidis; assay: Antimicrobial activity against Staphylococcus epidermidis ATCC 35984 on medical grade silicone disk assessed as inhibition of bacterial biofilm after 18 hrs by broth microdilution method; type: functional; summary of the method: as §2
Staphylococcus aureus [15] = assay: Antimicrobial activity against Staphylococcus aureus ATCC 35556 assessed as effect on protein synthesis at 30 ug/ml; type: functional, organism-based
Staphylococcus aureus [16] = assay: Antimicrobial activity against Staphylococcus aureus ATCC 35556 assessed as effect on protein synthesis at 15 ug/ml; type: functional, organism-based
Staphylococcus aureus [17] = assay: Antimicrobial activity against Staphylococcus aureus ATCC 35556 assessed as inhibition of primary adhesion of bacterial biofilm to silicone disk at MBIC after 30 mins by fluorescence emission using BaclLight Live Dead stain
Staphylococcus aureus [18] = assay: Inhibition of […] of Staphylococcus aureus ATCC 35556 assessed as level of beta-galactosidase activity at 8 times MBIC by Miller assay; type: functional, organism-based
Summary of the method: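 Stationary-phase autolysis used ATCC 35556 carrying pAJ22, inoculated 1:100 from overnight culture into TSB with 6 μg chloramphenicol/ml and varying compound. Cultures were shaken at 250 rpm, 37°C, for 96 h, sampling OD600 and cell-free supernatants over time. Released β-galactosidase in supernatants was assayed with o-nitrophenyl-β-d-galactopyranoside and reported in Miller units.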

Staphylococcus aureus [19] = assay: Antimicrobial activity against Staphylococcus aureus ATCC 35556 assessed as inhibition of primary adhesion of bacterial biofilm to PVC surface under static condition at 4 times MBIC after 30 mins by fluorescence emission using BaclLight Live Dead stain; type: functional, organism-based; summary of the method: as §3
Staphylococcus aureus [20] = assay: Antimicrobial activity against Staphylococcus aureus ATCC 35556 assessed as inhibition of planktonic cell growth at 8 times MBIC; type: functional, organism-based
Staphylococcus aureus [21] = assay: Antimicrobial activity against Staphylococcus aureus ATCC 35556 assessed as inhibition of primary adhesion of bacterial biofilm to polystyrene surface under static condition at 0.5 times MBIC after 30 mins by fluorescence emission using BaclLight Live Dead stain; type: functional, organism-based; summary of the method: as §3
Staphylococcus aureus [22] = assay: Antimicrobial activity against Staphylococcus aureus ATCC 35556 assessed as inhibition of primary adhesion of bacterial biofilm to silicone disk under static condition at MBIC after 30 mins by fluorescence emission using BaclLight Live Dead stain; type: functional, organism-based; summary of the method: as §3
Staphylococcus aureus [23] = assay: Antimicrobial activity against Staphylococcus aureus ATCC 35556 assessed as inhibition of primary adhesion of bacterial biofilm to polystyrene surface under static condition pretreated with compound MBIC for 30 mins measured after 30 mins by fluorescence emission using BaclLight Live Dead stain; type: functional
Summary of the method: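 PBS suspension of mid-log S. aureus ATCC 35556 exposed to compound in tubes for 30 min at 37°C. Cells centrifuged to remove free compound and resuspended in PBS at the original density. They were then placed on tissue culture-treated polystyrene for 30 min at 37°C. Wells washed, BacLight Live/Dead fluorescence read (ex 485, em 530 nm). Fraction adherent calculated versus untreated.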

Staphylococcus aureus [24] = assay: Antimicrobial activity against Staphylococcus aureus ATCC 35556 assessed as inhibition of bacterial biofilm formation at 4 times MBIC measured after 4 hrs; type: functional, organism-based
[25] = tested on: Staphylococcus epidermidis; assay: Antimicrobial activity against methicillin-resistant Staphylococcus epidermidis GTC 18972 assessed as inhibition of bacterial biofilm after 18 hrs by broth microdilution method; type: functional; summary of the method: as §1
Enterococcus faecalis [26] = assay: Antimicrobial activity against vancomycin-resistant Enterococcus faecalis isolate F177 assessed as inhibition of bacterial biofilm after 18 hrs by broth microdilution method; type: functional; summary of the method: as §1

SMILES | MBIC (Staphylococcus aureus [1]) | MBIC (Staphylococcus aureus [3]) | MBIC90 (Enterococcus faecalis [5]) | MBIC90 (Enterococcus faecalis [6]) | MBIC (Enterococcus faecalis [7]) | MBIC90 (Enterococcus faecalis [8]) | inhibition (Staphylococcus aureus [9]) | inhibition (Staphylococcus aureus [11]) | inhibition (Staphylococcus aureus [15]) | inhibition (Staphylococcus aureus [16]) | inhibition (Staphylococcus aureus [19]) | inhibition (Staphylococcus aureus [21]) | inhibition (Staphylococcus aureus [22]) | inhibition (INH) (Staphylococcus aureus [23]) | other results
C=CCOc1cc(/C=C2\SC(=S)N(c3ccc(F)cc3)C2=O)ccc1O | 31.5 µM | 39.7 µM | – | – | – | – | – | – | – | – | – | – | – | – | MBIC (Staphylococcus aureus [2]): 50 µM; MBIC90 (Enterococcus faecalis [4]): 100 µM
CCOc1cc(/C=C2\SC(=S)N(c3cccc(F)c3)C2=O)ccc1O | 35.4 µM | – | >=100 uM | >=100 uM | 29.7 µM | >=100 uM | – | – | – | – | – | – | – | – | –
CCOc1cc(/C=C2\SC(=S)N(c3ccc(F)cc3)C2=O)ccc1O | – | – | >=100 uM | >=100 uM | 12.5 µM | >=100 uM | Active | Active | inactive | inactive | Active | Active | Active | >=80% | inhibition (Staphylococcus aureus [10]): Active; MBIC (Staphylococcus aureus [12]): 35.4 µM; Activity (Staphylococcus aureus [13]): Dose-dependent effect; MBIC90 [14]: 42 µM; inhibition (Staphylococcus aureus [17]): Active; inhibition (Staphylococcus aureus [18]): inactive; inhibition (Staphylococcus aureus [20]): inactive; inhibition (Staphylococcus aureus [24]): Active; MBIC [25]: 21 µM
CCOc1cc(/C=C2\SC(=S)N(c3cccnc3)C2=O)ccc1O | – | 25 µM | – | – | – | – | Active | Active | inactive | inactive | Active | Active | Active | >=80% | MBIC (Enterococcus faecalis [26]): 19.8 µM
